# Results published in ChEMBL document CHEMBL1138496, “Synthesis and evaluation of a novel indoledione class of long chain fatty acid elongase 6 (ELOVL6) inhibitors” (J Med Chem, 2009).
# Columns and labels:
# [1] = biological target: T1, Very long chain fatty acid elongase 6 (Homo sapiens, UniProt Q9H5J4); assay: Inhibition of human ELOVL6 expressed in african green monkey COS7 cells assessed as palmitoyl-CoA elongation; format: cell-based, COS-7
# T1 sequence (Q9H5J4 whole entry): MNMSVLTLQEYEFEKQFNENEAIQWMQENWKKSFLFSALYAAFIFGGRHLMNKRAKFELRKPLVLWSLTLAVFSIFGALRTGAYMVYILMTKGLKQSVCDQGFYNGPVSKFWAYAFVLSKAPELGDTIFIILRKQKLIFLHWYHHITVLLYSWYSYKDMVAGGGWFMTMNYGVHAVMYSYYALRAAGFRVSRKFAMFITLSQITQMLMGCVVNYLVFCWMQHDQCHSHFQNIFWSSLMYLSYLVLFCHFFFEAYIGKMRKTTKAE
# Summary of the method: (§1)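 IC50 against each ELOVL subtype, each with its own fatty acyl-CoA substrate. Human ELOVL6 used palmitoyl-CoA elongation. Radioactive ELOVL6 products were detected with recombinant histidine-tagged ACBP as a probe. Values are mean ± SE, n ≥ 3.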
# [2] = biological target: T2, Very long chain fatty acid elongase 3 (Homo sapiens, UniProt Q9HB03); assay: Inhibition of human ELOVL3 expressed in african green monkey COS7 cells assessed as stearoyl-CoA elongation; format: cell-based, COS-7; summary of the method: as §1
# T2 sequence (Q9HB03 whole entry): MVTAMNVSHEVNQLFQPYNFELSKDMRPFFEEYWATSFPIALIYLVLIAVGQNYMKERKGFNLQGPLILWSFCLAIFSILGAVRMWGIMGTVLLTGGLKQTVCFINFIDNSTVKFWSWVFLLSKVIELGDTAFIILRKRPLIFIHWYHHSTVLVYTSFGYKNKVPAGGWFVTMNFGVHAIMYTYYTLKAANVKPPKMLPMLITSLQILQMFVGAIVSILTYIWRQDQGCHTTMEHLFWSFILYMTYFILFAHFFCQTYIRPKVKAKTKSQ
# Mus musculus = assay: Inhibition of ELOVL6 activity in po dosed C57BL/6J mouse liver assessed as […] administered 1 hr before [1-14C]palmitic acid measured after 2 hrs; format: functional, organism-based
# [3] = Plasma concentration in mouse at 1 mg/kg, po after 2 hrs; format: ADME, organism-based; design: dose 1 mg/kg, route oral
# Summary of the method: (§2)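 Compound was given orally at 1 mg/kg to mice. Plasma levels were sampled at 2, 4, 8 and 24 h. Values are the mean of n = 3 animals.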
# [4] = biological target: T3, Very long chain fatty acid elongase 6 (Mus musculus, UniProt Q920L5); assay: Inhibition of mouse ELOVL6 expressed in african green monkey COS7 cells; format: cell-based, COS-7; summary of the method: as §1
# T3 sequence (Q920L5 whole entry): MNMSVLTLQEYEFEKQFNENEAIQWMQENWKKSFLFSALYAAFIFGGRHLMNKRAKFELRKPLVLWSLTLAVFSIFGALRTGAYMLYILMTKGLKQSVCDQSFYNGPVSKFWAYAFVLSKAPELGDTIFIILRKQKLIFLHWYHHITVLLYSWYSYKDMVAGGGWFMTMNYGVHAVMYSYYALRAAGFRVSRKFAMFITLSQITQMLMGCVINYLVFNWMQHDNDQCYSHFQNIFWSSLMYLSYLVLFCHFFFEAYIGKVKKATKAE
# [5] = biological target: T4, Very long chain fatty acid elongase 2 (Homo sapiens, UniProt Q9NXB9); assay: Inhibition of human ELOVL2 expressed in african green monkey COS7 cells; format: cell-based, COS-7; summary of the method: as §1
# T4 sequence (Q9NXB9 whole entry): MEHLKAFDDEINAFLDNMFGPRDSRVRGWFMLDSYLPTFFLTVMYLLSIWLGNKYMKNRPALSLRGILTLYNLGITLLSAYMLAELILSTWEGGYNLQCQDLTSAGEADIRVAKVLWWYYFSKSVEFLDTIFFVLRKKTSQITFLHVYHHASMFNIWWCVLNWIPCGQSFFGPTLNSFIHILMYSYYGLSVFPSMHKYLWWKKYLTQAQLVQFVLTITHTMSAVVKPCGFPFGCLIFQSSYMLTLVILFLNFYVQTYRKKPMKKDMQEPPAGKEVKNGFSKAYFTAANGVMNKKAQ
# [6] = biological target: T5, Very long chain fatty acid elongase 5 (Homo sapiens, UniProt Q9NYP7); assay: Inhibition of human ELOVL5 expressed in african green monkey COS7 cells; format: cell-based, COS-7; summary of the method: as §1
# T5 sequence (Q9NYP7 whole entry): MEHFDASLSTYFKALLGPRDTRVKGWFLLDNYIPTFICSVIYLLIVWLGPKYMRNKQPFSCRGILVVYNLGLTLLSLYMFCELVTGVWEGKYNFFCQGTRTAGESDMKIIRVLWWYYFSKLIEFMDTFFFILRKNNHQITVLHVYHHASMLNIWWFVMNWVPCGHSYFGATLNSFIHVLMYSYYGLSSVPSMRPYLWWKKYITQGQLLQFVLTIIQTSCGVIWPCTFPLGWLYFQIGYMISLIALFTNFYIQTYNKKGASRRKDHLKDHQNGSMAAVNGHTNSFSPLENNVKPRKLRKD
# [7] = biological target: T6, Very long chain fatty acid elongase 3 (Mus musculus, UniProt O35949); assay: Inhibition of mouse ELOVL3 expressed in african green monkey COS7 cells; format: cell-based, COS-7; summary of the method: as §1
# T6 sequence (O35949 whole entry): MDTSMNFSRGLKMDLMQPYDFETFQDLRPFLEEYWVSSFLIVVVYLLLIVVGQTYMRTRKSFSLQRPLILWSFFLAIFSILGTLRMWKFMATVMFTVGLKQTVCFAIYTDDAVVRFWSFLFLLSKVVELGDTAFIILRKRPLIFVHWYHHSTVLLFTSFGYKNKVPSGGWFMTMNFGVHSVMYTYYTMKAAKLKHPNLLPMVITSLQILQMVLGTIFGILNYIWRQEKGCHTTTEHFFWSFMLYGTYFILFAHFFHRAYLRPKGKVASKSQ
# [8] = Plasma concentration in mouse at 1 mg/kg, po after 8 hrs; format: ADME, organism-based; design: dose 1 mg/kg, route oral; summary of the method: as §2
# [9] = biological target: T7, Very long chain fatty acid elongase 1 (Homo sapiens, UniProt Q9BW60); assay: Inhibition of human ELOVL1 expressed in african green monkey COS7 cells; format: cell-based, COS-7; summary of the method: as §1
# T7 sequence (Q9BW60 whole entry): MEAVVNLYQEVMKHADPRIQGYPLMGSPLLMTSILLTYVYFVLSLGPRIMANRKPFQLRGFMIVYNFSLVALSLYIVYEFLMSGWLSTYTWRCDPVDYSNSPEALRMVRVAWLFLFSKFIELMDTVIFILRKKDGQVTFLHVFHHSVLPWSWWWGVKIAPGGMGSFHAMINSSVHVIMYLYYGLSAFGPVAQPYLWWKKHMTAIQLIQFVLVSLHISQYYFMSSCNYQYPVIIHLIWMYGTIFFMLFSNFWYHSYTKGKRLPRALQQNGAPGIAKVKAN
# [10] = Plasma concentration in mouse at 10 mg/kg, po after 2 hrs; format: ADME, organism-based; design: dose 10 mg/kg, route oral
# [11] = Drug level in mouse liver at 10 mg/kg, po after 2 hrs; format: ADME, organism-based; design: dose 10 mg/kg, route oral; settings: read-out: Drug uptake
# [12] = Plasma concentration in mouse at 1 mg/kg, po after 4 hrs; format: ADME, organism-based; design: dose 1 mg/kg, route oral; summary of the method: as §2
# [13] = Plasma concentration in mouse at 1 mg/kg, po after 24 hrs; format: ADME, organism-based; design: dose 1 mg/kg, route oral; summary of the method: as §2
structure (smiles),measurement,setting,value
Cc1[nH]n(C(C)C)c(=O)c1C1(C(F)(F)F)C(=O)N(c2ccccc2)C2=C1C(=O)CC(C)(C)C2 (stereo unspecified),IC50,[1],> 10 µM
Cc1[nH]n(-c2ccccc2)c(=O)c1C1(C(F)(F)F)C(=O)N(c2ccccc2)C2=C1C(=O)CC(c1ccccc1)C2 (stereo unspecified),IC50,[1],6.26 µM
COc1ccc(-n2[nH]c(C)c(C3(C(F)(F)F)C(=O)N(c4ccccc4)C4=C3C(=O)CC(C)(C)C4)c2=O)cc1 (stereo unspecified),IC50,[2],503 nM
Cc1[nH]n(-c2ccccc2)c(=O)c1C1(C(F)(F)F)C(=O)N(c2ccccc2)C2=C1C(=O)CC(C)C2 (stereo unspecified),IC50,[1],0.704 µM
Cc1[nH]n(C)c(=O)c1C1(C(F)(F)F)C(=O)N(c2ccccc2)C2=C1C(=O)CC(C)(C)C2 (stereo unspecified),IC50,[1],2.02 µM
Cc1[nH]n(C2CCCCC2)c(=O)c1C1(C(F)(F)F)C(=O)N(c2ccccc2)C2=C1C(=O)CC(C)(C)C2 (stereo unspecified),IC50,[1],> 10 µM
Cc1[nH]n(-c2ccc(OC(F)(F)F)cc2)c(=O)c1C1(C(F)(F)F)C(=O)N(c2ccccc2)C2=C1C(=O)CC(C)(C)C2 (stereo unspecified),Activity,Mus musculus,Dose-dependent effect
same,concentration at 2 h,[3],3.4 µM
same,IC50,[4],31 nM
same,IC50,[5],> 10 µM
same,IC50,[6],> 10 µM
same,IC50,[7],194 nM
same,concentration at 8 h,[8],1400 nM
same,IC50,[9],> 10 µM
same,concentration at 2 h,[10],30 µM
same,concentration at 2 h,[11],50 µM
same,concentration at 4 h,[12],2800 nM
same,IC50,[2],337 nM
same,concentration at 24 h,[13],400 nM
Cc1[nH]n(-c2ccc(C(C)C)cc2)c(=O)c1C1(C(F)(F)F)C(=O)N(c2ccccc2)C2=C1C(=O)CC(C)(C)C2 (stereo unspecified),IC50,[2],59 nM
Cc1[nH]n(-c2ccc(C#N)cc2)c(=O)c1C1(C(F)(F)F)C(=O)N(c2ccccc2)C2=C1C(=O)CC(C)(C)C2 (stereo unspecified),IC50,[2],1100 nM
Cc1[nH]n(-c2ccccc2)c(=O)c1C1(C(F)(F)F)C(=O)N(c2ccccc2)C2=C1C(=O)CC1(CCC1)C2 (stereo unspecified),IC50,[1],0.123 µM
Cc1[nH]n(-c2ccc(Cl)cc2)c(=O)c1C1(C(F)(F)F)C(=O)N(c2ccccc2)C2=C1C(=O)CC(C)(C)C2 (stereo unspecified),IC50,[2],221 nM
Cc1ccc(-n2[nH]c(C)c(C3(C(F)(F)F)C(=O)N(c4ccccc4)C4=C3C(=O)CC(C)(C)C4)c2=O)cc1 (stereo unspecified),IC50,[2],375 nM
CC(C)c1[nH]n(-c2ccccc2)c(=O)c1C1(C(F)(F)F)C(=O)N(c2ccccc2)C2=C1C(=O)CC(C)(C)C2 (stereo unspecified),IC50,[1],> 10 µM
Cc1[nH]n(-c2ccccc2)c(=O)c1C1(C(F)(F)F)C(=O)N(c2ccccc2)C2=C1C(=O)CCC2 (stereo unspecified),IC50,[1],4.5 µM
